Results reported in ChEMBL document CHEMBL2069269, “Anti-inflammatory Effect of a Cell-Penetrating Peptide Targeting the Nrf2/Keap1 Interaction” (2012).
Active and inactive are the calls of the source. No cut-off for these calls is given here. Where a SMILES comes first, the peptide text is derived from it.

Assays:
[1] = biological target: Kelch-like ECH-associated protein 1 (Homo sapiens) (UniProt Q14145); assay: Inhibition of Keap1 interaction with Nrf2 in human THP1 cells assessed as increase in Nrf2 protein expression at 100 uM from 1 to 6 hrs by Western blot analysis; type: cell-based; details: THP-1
Sequence of Kelch-like ECH-associated protein 1 (Homo sapiens) (Q14145 whole entry): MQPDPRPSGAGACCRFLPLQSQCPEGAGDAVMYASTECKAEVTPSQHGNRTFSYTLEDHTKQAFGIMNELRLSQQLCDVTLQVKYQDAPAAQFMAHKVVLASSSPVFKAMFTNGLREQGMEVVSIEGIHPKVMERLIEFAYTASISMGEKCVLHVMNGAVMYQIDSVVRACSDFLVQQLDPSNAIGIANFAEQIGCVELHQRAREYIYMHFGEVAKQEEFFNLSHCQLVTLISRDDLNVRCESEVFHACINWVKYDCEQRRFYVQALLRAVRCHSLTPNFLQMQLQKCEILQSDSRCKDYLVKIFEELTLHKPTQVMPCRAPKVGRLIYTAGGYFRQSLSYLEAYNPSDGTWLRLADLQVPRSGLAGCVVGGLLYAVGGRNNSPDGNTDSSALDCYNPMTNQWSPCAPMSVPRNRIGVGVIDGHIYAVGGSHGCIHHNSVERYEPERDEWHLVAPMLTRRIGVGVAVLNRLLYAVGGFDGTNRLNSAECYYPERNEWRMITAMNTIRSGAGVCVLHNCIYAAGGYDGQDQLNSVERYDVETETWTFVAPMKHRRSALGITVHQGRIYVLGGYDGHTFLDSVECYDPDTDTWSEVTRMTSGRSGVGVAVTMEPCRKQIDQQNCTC
Outline: (§1)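 THP-1 cells were incubated with peptide over a time course, alongside a peptide scrambled in the Keap1-binding 14mer region. Nrf2 protein was detected in cell lysates by Western blot.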

[2] = biological target: Kelch-like ECH-associated protein 1 (Homo sapiens) (UniProt Q14145); assay: Inhibition of Keap1 interaction with Nrf2 in human THP1 cells assessed as increase in HO-1 mRNA expression at 100 uM from 2 to 8 hrs by qRT-PCR analysis; type: cell-based; details: THP-1
Outline: (§2)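 Human THP-1 monocytes were incubated with peptide over a time course. HO-1 mRNA was measured by qRT-PCR and normalised to GAPDH mRNA. Data are means ± SEM, n = 3. A dose series of 7.5, 18.75, 37.5 and 75 μM was also tested by the same read-out.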

[3] = biological target: Kelch-like ECH-associated protein 1 (Homo sapiens) (UniProt Q14145); assay: Inhibition of Keap1 interaction with Nrf2 in human THP1 cells assessed as increase in HO-1 protein expression at 100 uM at 9 to 16 hrs by Western blot analysis; type: cell-based; details: THP-1
Outline: (§3)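 THP-1 monocytes were treated with peptide or the scrambled-sequence control peptide over a time course. HO-1 protein was assessed by Western blot. The blot shown is representative of n = 3 experiments.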

[4] = biological target: Kelch-like ECH-associated protein 1 (Homo sapiens) (UniProt Q14145); assay: Inhibition of Keap1 interaction with Nrf2 in human THP1 cells assessed as increase in HO-1 mRNA expression at 100 uM from 3 to 6 hrs by qRT-PCR analysis; type: cell-based; details: THP-1; outline: as §2
[5] = biological target: Kelch-like ECH-associated protein 1 (Homo sapiens) (UniProt Q14145); assay: Inhibition of Keap1 interaction with Nrf2 in human THP1 cells assessed as increase in Nrf2 protein expression at 100 uM after 3 hrs by Western blot analysis; type: cell-based; details: THP-1; outline: as §1
THP-1 [6] = assay: Upregulation of Nrf2 mRNA expression in human THP1 cells at 100 uM by qRT-PCR analysis; type: functional, cell-based
[7] = biological target: Kelch-like ECH-associated protein 1 (Homo sapiens) (UniProt Q14145); assay: Inhibition of Keap1 interaction with Nrf2 in human THP1 cells assessed as increase in HO-1 mRNA expression at 75 uM at 6 hrs by qRT-PCR analysis relative to control; type: cell-based; details: THP-1; outline: as §2
[8] = biological target: Kelch-like ECH-associated protein 1 (Homo sapiens) (UniProt Q14145); assay: Inhibition of Keap1 interaction with Nrf2 in human THP1 cells assessed as increase in HO-1 protein expression at 100 uM at 12 hrs by Western blot analysis; type: cell-based; details: THP-1; outline: as §3
[9] = biological target: Kelch-like ECH-associated protein 1 (Homo sapiens) (UniProt Q14145); assay: Inhibition of Keap1 interaction with Nrf2 in human THP1 cells assessed as increase in HO-1 protein expression by Western blot analysis; type: cell-based; details: THP-1; outline: as §3
[10] = biological target: Kelch-like ECH-associated protein 1 (Homo sapiens) (UniProt Q14145); assay: Inhibition of Keap1 interaction with Nrf2 in human THP1 cells assessed as increase in HO-1 protein expression at 37.5 uM by Western blot analysis; type: cell-based; details: THP-1
THP-1 [11] = assay: Antiinflammatory activity in human THP1 cells assessed as inhibition of LPS-induced TNFalpha mRNA expression at 100 uM incubated for 4 hrs prior to LPS-stimulation measured after 3 hrs by qRT-PCR analysis

With `CC[C@H](C)[C@H](NC(=O)[C@H](CC(=O)O)NC(=O)[C@@H](NC(=O)CNC(=O)[C@H](Cc1ccccc1)NC(=O)[C@H](CCC(=O)O)NC(=O)[C@H](CCCNC(=N)N)NC(=O)[C@H](CCCNC(=N)N)NC(=O)[C@H](CCCNC(=N)N)NC(=O)[C@H](CCC(N)=O)NC(=O)[C@H](CCCNC(=N)N)NC(=O)[C@H](CCCNC(=N)N)NC(=O)[C@H](CCCCN)NC(=O)[C@H](CCCCN)NC(=O)[C@H](CCCNC(=N)N)NC(=O)CNC(=O)[C@@H](N)Cc1ccc(O)cc1)[C@@H](C)O)C(=O)N[C@@H](CCC(N)=O)C(=O)N[C@@H](CC(C)C)C(=O)N[C@H](C(=O)N[C@@H](CCC(=O)O)C(=O)N1CCC[C@H]1C(=O)N[C@@H](CCC(N)=O)C(=O)N[C@@H](CC(C)C)C(=O)N[C@@H](CCC(=O)O)C(=O)O)[C@@H](C)CC` (H-YGRKKRRQRRREFGTDIQLIEPQLE-OH) the inhibition [1] was “inactive”, the inhibition [2] was “inactive” and the inhibition [3] was “inactive”.
In the case of `CC[C@H](C)[C@H](NC(=O)[C@@H]1CCCN1C(=O)[C@H](CC(C)C)NC(=O)[C@H](Cc1ccccc1)NC(=O)[C@H](CCC(=O)O)NC(=O)CNC(=O)[C@@H](NC(=O)[C@H](CCC(=O)O)NC(=O)[C@H](CCC(=O)O)NC(=O)[C@H](CC(=O)O)NC(=O)[C@H](CC(C)C)NC(=O)[C@H](CCC(N)=O)NC(=O)[C@@H](N)CC(C)C)[C@@H](C)O)C(=O)N[C@@H](CCC(N)=O)C(=O)O`, the inhibition [2] was “inactive”.
In the case of `CC(C)C[C@H](NC(=O)[C@H](CCCNC(=N)N)NC(=O)[C@H](CCCNC(=N)N)NC(=O)[C@H](CCCNC(=N)N)NC(=O)[C@H](CCC(N)=O)NC(=O)[C@H](CCCNC(=N)N)NC(=O)[C@H](CCCNC(=N)N)NC(=O)[C@H](CCCCN)NC(=O)[C@H](CCCCN)NC(=O)[C@H](CCCNC(=N)N)NC(=O)CNC(=O)[C@@H](N)Cc1ccc(O)cc1)C(=O)N[C@@H](CC(=O)O)C(=O)N[C@@H](CCC(=O)O)C(=O)N[C@@H](CCC(=O)O)C(=O)N[C@H](C(=O)NCC(=O)N[C@@H](CCC(=O)O)C(=O)N[C@@H](Cc1ccccc1)C(=O)N[C@@H](CC(C)C)C(=O)N1CCC[C@H]1C(=O)O)[C@@H](C)O`, the inhibition [4] was “Active”.
With `CC(C)C[C@H](NC(=O)[C@H](Cc1ccccc1)NC(=O)[C@H](CCC(=O)O)NC(=O)CNC(=O)[C@@H](NC(=O)[C@H](CCC(=O)O)NC(=O)[C@H](CCC(=O)O)NC(=O)[C@H](CC(=O)O)NC(=O)[C@H](CC(C)C)NC(=O)[C@H](CCC(N)=O)NC(=O)[C@H](CC(C)C)NC(=O)[C@H](CCC(N)=O)NC(=O)[C@H](C)NC(=O)[C@H](Cc1ccccc1)NC(=O)[C@H](Cc1ccccc1)NC(=O)[C@H](C)NC(=O)[C@H](CCCNC(=N)N)NC(=O)[C@H](CCCNC(=N)N)NC(=O)[C@H](CCCNC(=N)N)NC(=O)[C@H](CCC(N)=O)NC(=O)[C@H](CCCNC(=N)N)NC(=O)[C@H](CCCNC(=N)N)NC(=O)[C@H](CCCCN)NC(=O)[C@H](CCCCN)NC(=O)[C@H](CCCNC(=N)N)NC(=O)CNC(=O)[C@@H](N)Cc1ccc(O)cc1)[C@@H](C)O)C(=O)O` (H-YGRKKRRQRRRAFFAQLQLDEETGEFL-OH) the inhibition [4] was “inactive”.
In the case of `CC[C@H](C)[C@H](NC(=O)[C@@H]1CCCN1C(=O)[C@H](CC(C)C)NC(=O)[C@H](Cc1ccccc1)NC(=O)[C@H](CCC(=O)O)NC(=O)CNC(=O)[C@@H](NC(=O)[C@H](CCC(=O)O)NC(=O)[C@H](CCC(=O)O)NC(=O)[C@H](CC(=O)O)NC(=O)[C@H](CC(C)C)NC(=O)[C@H](CCC(N)=O)NC(=O)[C@H](CC(C)C)NC(=O)[C@H](CCCNC(=N)N)NC(=O)[C@H](CCCNC(=N)N)NC(=O)[C@H](CCCNC(=N)N)NC(=O)[C@H](CCC(N)=O)NC(=O)[C@H](CCCNC(=N)N)NC(=O)[C@H](CCCNC(=N)N)NC(=O)[C@H](CCCCN)NC(=O)[C@H](CCCCN)NC(=O)[C@H](CCCNC(=N)N)NC(=O)CNC(=O)[C@@H](N)Cc1ccc(O)cc1)[C@@H](C)O)C(=O)N[C@@H](CCC(N)=O)C(=O)O`, the inhibition [4] was “inactive”, the inhibition [5] was “Active” and the Activity (THP-1 [6]) was “inactive”. The fold change (FC) [7] was 24, the inhibition [8] was “Active” and the inhibition [9] was “Dose-dependent effect”. For the same molecule, the inhibition [10] was “Active” and the inhibition at 100 µM (THP-1 [11]) was 61%.
